Data published in PubChem BioAssay AID809 (SRMLSC, 2007).
Active and inactive are the calls of the source.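 Rule for the calls: active = EC50 for reversing nicotinamide-shortened yeast lifespan at or below a set limit; inactive = EC50 above that limit.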

test system: S. cerevisiae DeaD BB579, nicotinamide rescue growth, OD615 48 h; assay: rescue of nicotinamide-suppressed growth of yeast BB579, dose response, yeast lifespan extension project, S. cerevisiae (AID 809)
Summary of the method: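 Assay system: Saccharomyces cerevisiae DeaD strain BB579, log-phase cells; Medium: CSMM-D glucose restrictive medium; Dosing: compounds from 0.078 to 10 µM final, 0.5% DMSO; Times: 4 h pre-incubation, 48 h exposure at 30 °C; Technique: optical density at 615 nm (absorbance); Evaluation: culture saturation density reflecting mother-cell replicative lifespan.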

| SMILES | EC50 |
| --- | --- |
| COc1cc(/C=c2\sc3nc(-c4ccncc4)nn3c2=O)ccc1OC(C)=O | > 10 µM (inactive) |
| Cc1ccccc1OC(=O)n1c(=S)oc2cc(Cl)ccc21 | 6.59 µM |
| CCCCCOC(=O)CSc1nc2c(c(=O)[nH]c(=O)n2C)n1CCc1ccccc1 | > 10 µM (inactive) |
| CCOC(=O)c1[nH]nc(C(=O)c2ccc(Br)cc2)c1O | 5.89 µM |
| O=S(=O)(ON(c1ccccc1)S(=O)(=O)c1ccccc1)c1ccccc1 | > 10 µM (inactive) |
| Cc1[nH]n(-c2ccccc2)c(=O)c1N=Nc1nccs1 | 6 µM |
| COC(=O)/C(=C/c1cn(C)c2ccccc12)[N+](=O)[O-] | 2.24 µM |
| O=C1CC(c2ccc(F)cc2)CC(O)=C1C=NCCN1CCN(C(=O)Nc2ccccc2)CC1 (stereo not drawn) | 7.09 µM |
| O=C(c1ccccc1)c1nc2ccccc2[nH]c1=O | > 10 µM (inactive) |
| Cc1cccc(N2C(=O)/C(=C\c3ccc(OC(F)F)cc3)c3ccccc3C2=O)c1 | > 10 µM (inactive) |
| O=C1c2ccccc2C(Nc2ccc3c(c2)OCCO3)N1c1ccccn1 (stereo not drawn) | > 10 µM (inactive) |
| CC1CCc2cc(F)cc3c(O)c(C(=O)NCc4ccco4)c(=O)n1c23 (stereo not drawn) | > 10 µM (inactive) |
| O=c1cc(O)c2c(=O)n(-c3ccccc3)c3c(c2o1)CCCCCC3 | > 10 µM (inactive) |
| CC(=O)Oc1c(C(=O)c2nnc(C)o2)c(=O)n(C)c2ccccc12 | > 10 µM (inactive) |
| O=C1c2ccccc2NC(c2ccc(Cl)cc2Cl)N1O (stereo not drawn) | 6.33 µM |
| COc1c(Br)cc(Br)cc1/C=N/n1c(C)nnc1C | > 10 µM (inactive) |
| CCN1C(=O)/C(=C/N(C(C)=O)c2ccccc2)N(c2ccccc2)C1=S | > 10 µM (inactive) |
| Cc1ccc(-c2ccc(/C=C3\C(=O)ON=C3c3ccccc3)o2)c([N+](=O)[O-])c1 | 6.93 µM |
| CC1=CN2C(=N)/C(=C/c3ccc([N+](=O)[O-])o3)C(=O)N=C2S1 | 6.69 µM |
| COCCCNc1c2c3c(cccc3[nH]c1=O)C(=O)c1ccccc1-2 | 7.85 µM |
| Oc1ccc(NCc2ccccc2OCc2ccccc2F)cc1 | > 10 µM (inactive) |
| CCC(=O)N1CCN(CCN=CC2=C(O)CC(c3cccs3)CC2=O)CC1 (stereo not drawn) | 9.98 µM |

| SMILES | EC50 |
| --- | --- |
| C/C(=N\NC(=O)c1cccc(Cl)c1)C1C(=O)c2ccccc2C1=O | > 10 µM (inactive) |
| O=S(=O)(Nc1cccc2c1CCCC2)c1ccc(Cl)cc1 | > 10 µM (inactive) |
| CCCCn1c(/N=C/c2ccccc2NS(=O)(=O)c2ccc(C)cc2)nc2ccccc21 | 3.53 µM |
| O=C(O)Cc1ccc(N=Cc2c(O)ccc3ccccc23)cc1 | 3.85 µM |
| Cc1cc(N2C(=O)CC(Cc3ccccc3)C2=O)no1 (stereo not drawn) | > 10 µM (inactive) |
| CN1C/C(=C/c2cccnc2)C(=O)/C(=C/c2cccnc2)C1 | > 10 µM (inactive) |
| Cc1ccc(N/C(C(Cl)=C(Cl)Cl)=C(/Cl)[N+](=O)[O-])c(C)c1 | 8.68 µM |
| CC(C)(C)C1CCc2[nH]nc(C(=O)O)c2C1 (stereo not drawn) | 1.2 µM |
| COc1ccc(CNC(=O)C2CCN(c3nc(OC)nc(OC)n3)CC2)cc1 | > 10 µM (inactive) |
| CCC(=O)Nc1ccccc1Sc1ncnc2scc(-c3ccccc3)c12 | > 10 µM (inactive) |
| CCCc1cc(=O)oc2cc(C)c(CN3CCCC3)c(O)c12 | 6.15 µM |
| O=C(NC(=S)Nc1nc2c(s1)CSc1ccccc1-2)c1ccccc1 | > 10 µM (inactive) |
| CCSc1nnc(NC(=O)C2(C)Cc3ccccc3C(=O)O2)s1 (stereo not drawn) | 6.52 µM |
| C=CCN(CC=C)S(=O)(=O)c1ccc2nc(NC(=O)C(C)C)sc2c1 | > 10 µM (inactive) |
| O=C(Nc1scc(-c2cccs2)c1C(=O)O)c1cccs1 | 6.7 µM |
| CC(=O)c1c(C)[nH]c(C(=O)OC2CCCCC2=O)c1C (stereo not drawn) | > 10 µM (inactive) |
| CCOc1ccc(OCC(=O)c2c(O)c3ccccc3oc2=O)cc1 | 3.4 µM |
| CCOC(=O)c1ccc2c(c1)n(CCO)c(C)[n+]2CC | > 10 µM (inactive) |
| C=CCn1c(C)cc(C(=O)CSc2nc3ccccc3c(=O)[nH]2)c1C | > 10 µM (inactive) |
| CCOc1ccc(C2=NNC(c3cccs3)=Nc3ccc(OCC)cc32)cc1 | > 10 µM (inactive) |
| Cc1cc(C2C(C#N)=C(N)Oc3n[nH]c(C)c32)c(C)s1 (stereo not drawn) | > 10 µM (inactive) |
